The results in this text go back to ChEMBL document CHEMBL3877339, “Efficient Semisynthesis of (-)-Pseudoirroratin A from (-)-Flexicaulin A and Assessment of Their Antitumor Activities” (ACS Med Chem Lett, 2017).

Series [1] concerns HCT-116. The series is described as follows: Antiproliferative activity against human HCT116 cells at 2.5 ug/ml by light microscopic method. Format: functional, cell-based. Summed up:
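HCT-116 cells grown at relatively high density, untreated or compound-treated, then viewed by light microscopy at 10× magnification.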

The next series concerns Mus musculus. The series is described as follows: Toxicity in BALB/c mouse xenografted with human HCT116 cells assessed as change in body weight at 20 mg/kg, ip administered every other day for 14 days. To be noted: in vivo, 336 h. Format: organism-based, HCT-116. A general note: In xenograft studies the graft and the host belong to different species.
Another series deals with HT-29. The series is described as follows: (§1) Cytotoxicity against human HT-29 cells assessed as reduction in cell viability after 48 hrs by MTT assay. Format: functional, cell-based. The method in brief:
(§2)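 MTT viability assay over a compound concentration series in colorectal carcinoma cells; IC50 taken from dose–response curves. Mean ± SD of three separate experiments.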

Series [2] is described as follows: as §1. Format: functional, cell-based. To be noted: HT-29, 48 h. The method in brief:
as §2

The nature of series [3]: (§3) Cytotoxicity against human HCT116 cells assessed as reduction in cell viability after 48 hrs by MTT assay. Conditions: HCT-116, 48 h. The format is functional, cell-based. The method in brief: as §2
(Tetrazolium assays rely on reduction of a dye to a coloured formazan, in cell work by metabolically active cells.)

Series [4] concerns HCT-116. The description is as §3. The format is functional, cell-based. Summed up:
as §2

A short description of series [5]: Downregulation of HDAC1 expression in human HCT116 cells nuclear extract at >0.625 ug/ml after 48 hrs by Western blot method. The format is functional, cell-based. To be noted: HCT-116. Summed up:
(§4)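 HCT-116 cells treated at 0–2.5 μg/mL, then split into cytoplasmic and nuclear extracts for Western blotting. The cytoplasmic fraction was probed for cleaved PARP, cleaved caspase-3, phospho-ERK and survivin, with α-tubulin as loading control. The nuclear fraction was probed for HDAC1, with histone H3 as loading control.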
A general note: A western blot detects proteins with antibodies after separation by electrophoresis.

For series [6], the system named is HCT-116. The series is described as follows: Induction of apoptosis in human HCT116 cells assessed as necrotic cells at 1 ug/ml after 48 hrs by Annexin V-FITC/propidium iodide staining based flow cytometry (reference value: 1.3%). The format is functional.
Series [7] concerns HCT-116. The series is described as follows: Induction of apoptosis in human HCT116 cells cytoplasmic extract assessed as increase in cleaved PARP expression at 0.3125 to 2.5 ug/ml after 48 hrs by Western blot method. The format is functional, cell-based. Summed up: as §4
The test system of series [8] is HCT-116. The series is described as follows: Induction of apoptosis in human HCT116 cells cytoplasmic extract assessed as decrease in survivin expression at 0.3125 to 2.5 ug/ml after 48 hrs by Western blot method. The format is functional, cell-based. The method in brief: as §4
Series [9] concerns HCT-116. The series is described as follows: Induction of apoptosis in human HCT116 cells assessed as necrotic cells at 10 ug/ml after 48 hrs by Annexin V-FITC/propidium iodide staining based flow cytometry (reference value: 1.3%). Format: functional.
Series [10] concerns HCT-116. The series is described as follows: Induction of apoptosis in human HCT116 cells assessed as necrotic cells at 5 ug/ml after 48 hrs by Annexin V-FITC/propidium iodide staining based flow cytometry (reference value: 1.3%). Format: functional.
The subject of series [11] is HCT-116. The series is described as follows: Increase in ERK phosphorylation in human HCT116 cells cytoplasmic extract at 0.3125 to 2.5 ug/ml after 48 hrs by Western blot method. Format: cell-based. Summed up:
as §4

The test system of series [12] is HCT-116. The series is described as follows: Induction of apoptosis in human HCT116 cells cytoplasmic extract assessed as increase in cleaved caspase-3 expression at 0.3125 to 2.5 ug/ml after 48 hrs by Western blot method. The format is functional, cell-based. The method in brief:
as §4

In series [13] the test system is HCT-116. The series is described as follows: Induction of apoptosis in human HCT116 cells assessed as early apoptotic cells at 2 ug/ml after 48 hrs by Annexin V-FITC/propidium iodide staining based flow cytometry (reference value: 3.7%). Format: functional.
The subject of series [14] is HCT-116. The series is described as follows: Induction of apoptosis in human HCT116 cells assessed as early apoptotic cells at 1 ug/ml after 48 hrs by Annexin V-FITC/propidium iodide staining based flow cytometry (reference value: 3.7%). The format is functional.
The test system of series [15] is HCT-116. The series is described as follows: Induction of apoptosis in human HCT116 cells assessed as late apoptotic cells at 10 ug/ml after 48 hrs by Annexin V-FITC/propidium iodide staining based flow cytometry (reference value: 3.6%). Format: functional.
Series [16] concerns HCT-116. The series is described as follows: Induction of apoptosis in human HCT116 cells assessed as necrotic cells at 2 ug/ml after 48 hrs by Annexin V-FITC/propidium iodide staining based flow cytometry (reference value: 1.3%). The format is functional.
Series [17] relates to HCT-116. The series is described as follows: Induction of apoptosis in human HCT116 cells assessed as early apoptotic cells at 0.5 ug/ml after 48 hrs by Annexin V-FITC/propidium iodide staining based flow cytometry (reference value: 3.7%). Format: functional.
The test system of series [18] is HCT-116. The series is described as follows: Induction of apoptosis in human HCT116 cells assessed as late apoptotic cells at 5 ug/ml after 48 hrs by Annexin V-FITC/propidium iodide staining based flow cytometry (reference value: 3.6%). The format is functional.
For series [19], the system named is HCT-116. The series is described as follows: Induction of apoptosis in human HCT116 cells assessed as late apoptotic cells at 2 ug/ml after 48 hrs by Annexin V-FITC/propidium iodide staining based flow cytometry (reference value: 3.6%). The format is functional.
Series [20] deals with HCT-116. The series is described as follows: Induction of apoptosis in human HCT116 cells assessed as necrotic cells at 0.5 ug/ml after 48 hrs by Annexin V-FITC/propidium iodide staining based flow cytometry (reference value: 1.3%). Format: functional.
Series [21] relates to HCT-116. The series is described as follows: Induction of apoptosis in human HCT116 cells assessed as late apoptotic cells at 0.5 ug/ml after 48 hrs by Annexin V-FITC/propidium iodide staining based flow cytometry (reference value: 3.6%). Format: functional.
The subject of series [22] is HCT-116. The series is described as follows: Antitumor activity against human HCT116 cells xenografted in BALB/c nude mouse assessed as inhibition of tumor volume at 20 mg/kg, ip administered every other day for 14 days. The format is functional, organism-based. Summed up:
(§5)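 HCT-116 cells implanted subcutaneously in the flanks of nude mice. Compound given intraperitoneally at 20 mg/kg every other day for 14 days; controls got vehicle. Tumour volume measured per animal at set time points, and tumours excised at study end; mean ± SD, n = 10 per group.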

The test system of series [23] is HCT-116. The series is described as follows: Induction of apoptosis in human HCT116 cells assessed as late apoptotic cells at 1 ug/ml after 48 hrs by Annexin V-FITC/propidium iodide staining based flow cytometry (reference value: 3.6%). Format: functional.
Series [24] deals with HCT-116. The series is described as follows: Induction of apoptosis in human HCT116 cells after 48 hrs by Annexin V-FITC/propidium iodide staining based flow cytometry. The format is functional, cell-based.
For series [25], the system named is HCT-116. The series is described as follows: Induction of apoptosis in human HCT116 cells assessed as early apoptotic cells at 10 ug/ml after 48 hrs by Annexin V-FITC/propidium iodide staining based flow cytometry (reference value: 3.7%). Format: functional.
The subject of series [26] is HCT-116. The series is described as follows: Antitumor activity against human HCT116 cells xenografted in BALB/c nude mouse assessed as inhibition of tumor weight at 20 mg/kg, ip administered every other day for 14 days. The format is functional, organism-based. Summed up:
as §5

Series [27] relates to HCT-116. The series is described as follows: Induction of apoptosis in human HCT116 cells assessed as early apoptotic cells at 5 ug/ml after 48 hrs by Annexin V-FITC/propidium iodide staining based flow cytometry (reference value: 3.7%). The format is functional.

The source made the active and inactive calls. The calls are words filed in the database; no cut-off is given here.

Regarding `C=C1C(=O)[C@@]23[C@H](O)C[C@@H]4C(C)(C)CCC[C@@]4(COC(C)=O)[C@@H]2[C@@H](O)C[C@@H]1[C@H]3O` [FLEXICANLIN A], in the series with HCT-116 [1], the result was Active. In addition, the Activity result in the series with Mus musculus was “Non-Toxic”; in the series on HT-29, “Dose-dependent effect”; in the series with HCT-116 [4], “Dose-dependent effect”. Further, the IC50 (as a rule, the concentration at which inhibition is half-maximal) was 10.5 µM in series [2] and 7.3 µM in series [3].
As for `C=C1C(=O)[C@]23[C@H](O)C[C@@H]4C(C)(C)CCC[C@]45CO[C@](O)(C[C@@H]1[C@H]2O)[C@@H]53` [PSEUDOIRRORATIN A], the outcome (in series [5]; in the series with HCT-116 [1]; with HCT-116 [7]; in the series with HCT-116 [8]; in the series with HCT-116 [11]; with HCT-116 [12]) was Active. Besides, the result in the series on HCT-116 [22] and with HCT-116 [26] was Active. The Activity with HCT-116 [6] was 11.1%; in the series with HCT-116 [9], 13.8%; with Mus musculus, “Non-Toxic”; with HT-29, “Dose-dependent effect”; in the series on HCT-116 [10], 21.1%; in the series with HCT-116 [13] it was 18.3%. Moreover, the Activity in the series with HCT-116 [14] was 10%; in the series with HCT-116 [15], 30.2%; with HCT-116 [16], 14.7%; with HCT-116 [17], 8.5%; with HCT-116 [18], 24.7%; with HCT-116 [4], “Dose-dependent effect”. Besides, the Activity in the series with HCT-116 [19] was 27.8%; in the series on HCT-116 [20], 3.1%; with HCT-116 [21] it was 5.3%; in the series with HCT-116 [23], 17%; with HCT-116 [24] it was “Dose-dependent effect”; in the series with HCT-116 [25], 33.9%. For the same molecule, the Activity in the series on HCT-116 [27] is recorded as 26.2%. Moreover, the IC50 in series [2] was found to be 5.9 µM; in series [3], 4.9 µM.
